Sampled rows, rich in hits. Any-hit rate of the full collection: about 3.5%.
RGS4 block: human RGS4 inhibition; B-score at 10 µM; P49798; 310,000 compounds, 0.45% hits; HEK293 M3R/RGS4 inducible, Fluo-4 calcium flux; hits give high values; triggered by carbachol at its EC20;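 active = B-score, a plate-corrected calcium signal, over three deviations above library mean, with baseline fluorescence within five deviations of library mean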;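 note: RGS4 expression induced by doxycycline in cells with stable M3 receptor; B-score is computed from the integrated fluorescence ratio over baseline after carbachol; higher B-score means a larger calcium signal and so more RGS4 inhibition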
Target sequence (P49798 whole entry, looked up): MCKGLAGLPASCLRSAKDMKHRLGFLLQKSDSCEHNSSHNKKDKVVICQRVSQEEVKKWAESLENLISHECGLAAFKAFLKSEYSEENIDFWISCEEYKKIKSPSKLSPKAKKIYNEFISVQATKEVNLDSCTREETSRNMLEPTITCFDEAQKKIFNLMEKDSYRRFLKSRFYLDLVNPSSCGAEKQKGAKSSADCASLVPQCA
MrgX1 antag: human MrgX1 receptor antagonism, primary screen | Q96LB2 | MRGX1-HEK293 calcium flux, Fluo-4, BAM8-22 antagonism; hits give low values | B-score at 10 µM | 310,000 compounds, 1.3% hits;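 active = calcium-response B-score plate-corrected more than 3 library SD below zero, starting fluorescence within 5 deviations, no agonist response on first addition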;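 note: peak minus trough fluorescence over baseline after final BAM8-22 challenge near maximal dose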
Target sequence (Q96LB2 whole entry, looked up): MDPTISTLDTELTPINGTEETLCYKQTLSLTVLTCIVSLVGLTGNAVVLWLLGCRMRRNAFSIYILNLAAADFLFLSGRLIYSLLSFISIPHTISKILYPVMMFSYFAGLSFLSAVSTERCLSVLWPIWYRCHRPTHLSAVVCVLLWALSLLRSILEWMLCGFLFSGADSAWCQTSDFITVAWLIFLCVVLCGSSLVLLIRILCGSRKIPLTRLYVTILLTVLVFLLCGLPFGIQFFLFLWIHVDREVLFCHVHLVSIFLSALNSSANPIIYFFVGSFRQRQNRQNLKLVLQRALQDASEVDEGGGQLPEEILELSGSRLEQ
RGS4 act: potentiators or activators of RGS4; HEK293 M3R/inducible RGS4, carbachol calcium flux Fluo4; hits give low values; B-score at 10 µM; 310,000 compounds, 0.92% hits; AID 463111;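 active = B-score of the integrated calcium signal more than 4 SD below the library mean, with starting fluorescence not abnormally high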;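 note: negative B-score means reduced calcium response which marks RGS4 activation or potentiation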
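test system = M3R-expressing HEK293 line, RGS4 induced by doxycycline | probe or stimulus = carbachol at ECmax as muscarinic agonist stimulus | timing = dye loading 30 min 37 °C, buffer rest 30 min RT | signal = calcium dye Fluo4 fluorescence | evaluation = B score from integrated fluorescence ratio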
MrgX1 PAM: allosterically activates human MrgX1 receptor signaling; AID 588675; MrgX1-HEK293, Fluo-4 calcium flux, FDSS; hits give high values; Q96LB2; 310,000 compounds, 0.63% hits; B-score at 10 µM;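 active = plate-corrected calcium response at least 3 library SD above typical, normal starting fluorescence, not activating the receptor alone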;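 note: compound read alongside a low EC10 to EC30 dose of BAM8-22 agonist; peak minus trough fluorescence over baseline measured at the second addition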
MrgX1 agonist: activates human MrgX1 receptor signaling; Q96LB2; B-score at 10 µM; MrgX1-HEK293 cells, Fluo-4 calcium fluorescence, agonist mode; hits give high values; 310,000 compounds, 0.44% hits;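 active = calcium response B-score plate-corrected fluorescence ratio at least 3 library SD, with starting fluorescence B-score inside 5 SD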
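times = overnight plating, then 30 min 37 °C plus 30 min room-temperature dye loading | assay system = stable human MrgX1 HEK293 cell line | input = fifteen thousand cells per well | signal = kinetic calcium dye fluorescence, Fluo-4 NW | dosing = compound delivered in addition one of three | read-out = B-scored fluorescence response ratio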
MrgX1 antag conf: human MrgX1 receptor antagonism, re-confirmation screen; remaining BAM8-22 calcium response % of control (hits give low values), % at 10 µM; shares compounds with MrgX1 antag; MrgX1-HEK293, BAM8-22 calcium flux, Fluo-4; hits give low values; AID 602420; 2,300 compounds, 19% hits;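 active = remaining agonist calcium response no higher than 100% minus 3 SD of agonist-only control wells, with starting fluorescence near control levels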;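 note: agonist BAM8-22 given at a near maximal EC90 to ECmax level; peak minus minimum fluorescence divided by baseline after agonist addition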
HEK293 Ca flux: counter-screen for MrgX1 antagonists: effect in parental HEK293 cells; shares compounds with MrgX1 antag; Fluo-4 calcium fluorescence, FDSS; fluorescence ratio F(max-min)/F0 at 10 µM; 4,000 compounds, 2% hits;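 active = duplicate-averaged calcium fluorescence ratio at least three times the standard deviation of buffer wells, a nonspecific response in parental cells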
HEK293 Ca counter: counter-screen for MrgX1 allosteric activators: effect in parental HEK293 cells | shares compounds with MrgX1 antag | parental HEK293 calcium flux, Fluo-4 fluorescence ratio; hits give high values | fluorescence ratio F(max-min)/F0 at 10 µM | 4,000 compounds, 0.4% hits | AID 624114;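 active = calcium fluorescence ratio, averaged over duplicates, at least 3 SD of the buffer-well ratio, meaning a nonspecific response in receptor-free cells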;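 note: untransfected parental HEK293 lacking MrgX1 used as counterscreen for MrgX1 allosteric activators; fluorescence change taken during the second addition on a kinetic imager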
HEK293 Ca cntr2: MrgX1 activator counter-screen hit in parental HEK293 cells; shares compounds with MrgX1 antag; Fluo-4 calcium fluorescence (FDSS); hits give high values; fluorescence ratio F(max-min)/F0 at 10 µM; 4,000 compounds, 8.7% hits;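 active = calcium fluorescence ratio at least three times the spread of buffer wells, meaning a non-specific response in parental cells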
Each line names hits and unclear results; the compound was inactive in the other large screens (follow-up assays come after a bar, where shown).

CCOC(=O)c1cnc(SC)nc1Oc1cccc(NS(=O)(=O)c2ccc(Cl)cc2)c1	MrgX1 antag -8.7 | MrgX1 antag conf 73% | HEK293 Ca flux inactive | HEK293 Ca counter inactive | HEK293 Ca cntr2 inactive
CC(=O)C(C)n1c(CN(C)Cc2ccccc2)nc2c1c(=O)n(C)c(=O)n2C (stereo not drawn)	none
O=S1(=O)N=C2CCCCCN2C(c2ccccc2)N1 (stereo not drawn)	MrgX1 antag -4.6 | MrgX1 antag conf 85% | HEK293 Ca flux inactive | HEK293 Ca counter inactive | HEK293 Ca cntr2 inactive
O=C(CSc1nnc(NC(=O)c2cc(Br)ccc2Cl)s1)NCC1CCCO1 (stereo not drawn)	MrgX1 antag -13 | MrgX1 antag conf inactive | HEK293 Ca flux inactive | HEK293 Ca counter inactive | HEK293 Ca cntr2 inactive
O=c1c2ccccc2nc(/C=C/c2ccc(O)cc2)n1CCc1ccccc1	none
CC1CCN(C(=O)c2cc(F)c(F)cc2Cl)CC1	MrgX1 antag -5.2 | MrgX1 antag conf inactive | HEK293 Ca flux inactive | HEK293 Ca counter inactive | HEK293 Ca cntr2 inactive
COc1ccc(S(=O)(=O)N2CCCCC2)cc1NC(=O)c1ccc2ccccc2n1	none
O=C(Cn1ccc2cc(S(=O)(=O)N3CCCC3)ccc21)NCc1ccco1	MrgX1 antag -4.6 | MrgX1 antag conf inactive | HEK293 Ca flux inactive | HEK293 Ca counter inactive | HEK293 Ca cntr2 inactive
COc1ccccc1/C=C1\N=C(C(C)(C)C)OC1=O	none
Cc1ccccc1-c1nc2sc3c(c2c(=O)o1)CCC3	none
Cc1ccc(-c2csc(NC(=O)c3cc([N+](=O)[O-])ccc3N3CCOCC3)n2)cc1	none
C/C(=N\OCC(=O)Nc1ccccc1C(=O)O)c1cccs1	none
Cc1ccc(N(C)C(=O)c2cnn(-c3ccccc3)c2C)c(C)c1	none
CC(C)OC(=O)c1cc2c(ccn2C)n1CC(=O)N(Cc1ccccc1)c1ccc(F)cc1	none
COc1ccc(CCN2C(=O)NC(NS(=O)(=O)c3ccccc3)(C(F)(F)F)C2=O)cc1OC (stereo not drawn)	none
Cc1ccc(C(=O)Nc2ccc3c(c2)nc(CCNC(=O)c2ccco2)n3C)cc1	none
CC1CCCN(C(=O)c2cn(-c3ccccc3)nc2-c2cccnc2)C1 (stereo not drawn)	MrgX1 antag -6.8 | MrgX1 antag conf inactive | HEK293 Ca flux inactive | HEK293 Ca counter inactive | HEK293 Ca cntr2 inactive
CC(=O)c1c(C)[nH]c(C(=O)/C(C#N)=C/c2cccc(C)c2)c1C	none
Cc1cc2ccccc2n1CCNC(=O)C1CC1	MrgX1 antag -5.99 | MrgX1 antag conf inactive | HEK293 Ca flux inactive | HEK293 Ca counter inactive | HEK293 Ca cntr2 inactive
CS(=O)(=O)N(CCc1ccccc1)CC(=O)NCC1CCCO1 (stereo not drawn)	MrgX1 antag -6.7 | MrgX1 antag conf inactive | HEK293 Ca flux inactive | HEK293 Ca counter inactive | HEK293 Ca cntr2 inactive
CNC(=O)c1ccccc1Nc1ccc(SC(F)F)cc1	none
Cc1cc(/C=C2\C(=N)N3C(SCc4ccccc4)=NSC3=NC2=O)c(C)n1Cc1ccccc1	none
O=C(Nc1ccc(Cl)c(C(F)(F)F)c1)C(=O)N1CCCCC1	none
Cc1cc(CN(C)C(=O)C2CCC(=O)N(CCc3cccc(F)c3)C2)on1 (stereo not drawn)	none
CCC(C)N(C(=O)COC(=O)CNC(=O)c1sc2ccccc2c1Cl)C1CCS(=O)(=O)C1 (stereo not drawn)	none
O=C1/C(=C/c2ccncc2)SC(=S)N1Cc1ccccc1	none
CN1CCN(C(=S)Nc2cccc(Cl)c2)CC1	MrgX1 antag -4.9 | MrgX1 antag conf inactive | HEK293 Ca flux inactive | HEK293 Ca counter inactive | HEK293 Ca cntr2 inactive
O=C(NNC(=O)c1cccc(S(=O)(=O)N2CCN(c3ccccc3)CC2)c1)c1ccc(Cl)cc1	none
CSC1=NCCN1C(=O)c1ccc(Br)o1	MrgX1 antag -5.4 | MrgX1 antag conf inactive | HEK293 Ca flux inactive | HEK293 Ca counter inactive | HEK293 Ca cntr2 inactive
Cc1cccc(-n2ncc3c(NCCc4ccc(S(N)(=O)=O)cc4)ncnc32)c1	MrgX1 antag -5.5 | MrgX1 antag conf 82% | HEK293 Ca flux inactive | HEK293 Ca counter inactive | HEK293 Ca cntr2 inactive
CCC(=O)Nc1nc(N)n(-c2ccccc2)n1	MrgX1 antag -6.9 | MrgX1 antag conf inactive | HEK293 Ca flux inactive | HEK293 Ca counter inactive | HEK293 Ca cntr2 inactive
C#CCOCCOCCOCCNc1nc(N2CCN(C(=O)CCCCCCCCCCNC(=O)[C@H]([C@@H](C)CC)n3cc(CCCCCN)nn3)CC2)nc(N2CCN(C(=O)CCCCCCCCCCNC(=O)[C@@H]([C@H](C)O)n3cc(C)nn3)CC2)n1	none (no result: RGS4 block, RGS4 act)
Cc1ccccc1OCCNc1ccc(C(F)(F)F)cc1[N+](=O)[O-]	none
CC(=O)Oc1ccc(C(=O)Nc2cccc(C(=O)Nc3ccccc3C(=O)O)c2)cc1	none
Cc1cccc(C(=O)NCC(=O)N2CCN(S(=O)(=O)c3ccccc3)CC2)c1	MrgX1 antag -4.6 | MrgX1 antag conf inactive | HEK293 Ca flux inactive | HEK293 Ca counter inactive | HEK293 Ca cntr2 inactive
Cc1cccc(NC(=O)c2ccc(C(=O)c3ccccc3)cc2)n1	MrgX1 antag -4.9 | MrgX1 antag conf 77% | HEK293 Ca flux inactive | HEK293 Ca counter inactive | HEK293 Ca cntr2 inactive
Cc1cccc(C)c1NC(=O)C(C)Sc1nnc(C)n1CC1CCCO1 (stereo not drawn)	none (no result: MrgX1 antag, MrgX1 PAM, MrgX1 agonist)
O=C1OCCC1Sc1nc2ccccc2c(=O)n1Cc1ccccc1 (stereo not drawn)	MrgX1 antag -6.15 | MrgX1 antag conf inactive | HEK293 Ca flux inactive | HEK293 Ca counter inactive | HEK293 Ca cntr2 inactive
O=C(NCCOC(=O)c1cccs1)c1cccnc1	MrgX1 antag -7.8 | MrgX1 antag conf inactive | HEK293 Ca flux inactive | HEK293 Ca counter inactive | HEK293 Ca cntr2 inactive
COC(=O)c1c(N)sc(C(C)=O)c1C	MrgX1 antag -8.4 | MrgX1 antag conf inactive | HEK293 Ca flux inactive | HEK293 Ca counter inactive | HEK293 Ca cntr2 inactive
COc1ccc(NC(=O)c2cc3cccc(OC)c3oc2=Nc2ccc(C(=O)O)cc2)cc1OC	none (no result: MrgX1 antag, MrgX1 PAM, MrgX1 agonist)
CCN1C=C(Cc2ccc(F)cc2)C2=C(C1)C(c1ccc(F)cc1)C(C#N)=C(N)O2 (stereo not drawn)	none
Cc1cc(NC(=O)CSc2nc(=O)cc(N)n2-c2ccc(Cl)cc2)no1	none

Screening results from PubChem BioAssay.
